Screening results (PubChem BioAssay)
Sampled rows, rich in hits. Any-hit rate of the full collection: about 1.5%.
PKA-R2B activ – activates the human PKA-R2B holoenzyme complex; P22694+P31323; PKA-R2B holoenzyme dissociation, Cy5-IP20 fluorescence polarization; R2B truncated from residue 108, S112A mutant; 0% DMSO only, 100% 113 µM cGMP; activation, % at 11.4 µM; 340,000 tested, 0.079% active;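 active = activation above a cutoff set at the mean over all compounds plus 3 SD, cut at about 18% in these data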;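 note: higher means more holoenzyme dissociation and a rise in polarization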
Target sequence (P31323 whole entry, looked up, other chains not shown, the tested form may be a part): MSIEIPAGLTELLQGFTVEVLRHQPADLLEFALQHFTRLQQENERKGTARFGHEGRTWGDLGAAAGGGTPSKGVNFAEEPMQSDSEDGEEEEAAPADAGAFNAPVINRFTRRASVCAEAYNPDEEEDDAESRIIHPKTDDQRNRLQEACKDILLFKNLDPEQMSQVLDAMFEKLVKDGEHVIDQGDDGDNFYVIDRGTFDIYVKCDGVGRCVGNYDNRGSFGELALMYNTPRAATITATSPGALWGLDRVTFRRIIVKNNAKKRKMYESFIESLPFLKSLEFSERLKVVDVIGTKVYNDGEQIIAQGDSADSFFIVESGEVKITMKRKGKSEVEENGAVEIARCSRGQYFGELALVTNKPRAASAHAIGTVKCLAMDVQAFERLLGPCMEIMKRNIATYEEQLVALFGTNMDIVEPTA
Tb MetRS inh – Trypanosoma brucei MetRS inhibition; purified T. brucei MetRS, ATP depletion, Kinase-Glo luminescence; inhibition, % at 11.9 µM; 360,000 tested, 0.4% active; AID 624268;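 active = inhibition above a per-plate cutoff of the control wells' mean inhibition plus 3 SD, cut at about 5.5% in these data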;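 note: 0% = DMSO wells median and 100% = median of wells with control inhibitor compound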
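Material – parasite MetRS enzyme · Medium – HEPES-MgCl2-KCl buffer plus DTT, spermine, BSA, pyrophosphatase · Reagent – ATP, methionine and E. coli bulk tRNA substrates · Times – 15 min enzyme-compound preincubation, 2 h reaction, 10 min detection, 25 °C · Measured by – luminescence of leftover ATP · Evaluation – percent inhibition relative to median high and low control wells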
Rin1-Abl PPI inh – human Rin1-Abl interaction inhibition | TR-FRET Rin1/Abl binding, biochemical | inhibition, % at 7.35 µM | 360,000 tested, 0.4% active | AID 588664; in the data active = inhibition above about 5%, passing the limit was not always enough
Cardio protect – protects H9c2 cardiomyocytes from peroxide injury; H2O2 injury protection, ATPLite, 2 h; protection from H2O2 cell death, % at 20 µM; 360,000 tested, 0.63% active; AID 588492;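 active = compounds giving at least 50% protection of heart cells from peroxide-induced death in the single-dose screen, raw or plate-pattern-corrected value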;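 note: 0% = DMSO wells with peroxide and 100% = DMSO wells without peroxide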
PKA-R1A act – activates the PKA-R1A holoenzyme complex | P00514+P68181 | PKA-R1A dissociation, Cy5-IP20 fluorescence polarization; scaled: DMSO 0%, 113 µM cGMP 100% | activation, % at 11.4 µM | 340,000 tested, 0.083% active;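 active = percent activation above the mean of all tested compounds plus 3 SD, cut at about 19% in these data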;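 note: higher means more PKAc released from R1A so a rise in polarization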
Numbers without * were called inactive; nt = no result given; ! = not active in a repeat.

SMILES	PKA-R2B activ	Tb MetRS inh	Rin1-Abl PPI inh	Cardio protect	PKA-R1A act
CC(C)c1nc2oc3c(NCC4CCCO4)ncnc3c2c2c1COC(C)(C)C2 (stereo unspecified)	1.7	-0.5	0.0	27.6	0.8
CN(C(=O)c1ccc(NC(=O)Cc2cccc(NC(=O)C3CCN(C(=O)C4CCC4)CC3)c2)cc1)C1CCCC1	8.4	-0.3	-0.9	-3.6	-2.0
Cc1ccc(N2CC(C(=O)NCc3n[nH]c(=O)c4ccccc34)CC2=O)cc1C (stereo unspecified)	5.7	0.0	1.8	72.0*	9.9
Cc1ccc(-c2nc3cc(C)c(Br)c(C)n3c2CC(C)(C)C)cc1	nt	-0.3	9.2	-4.1	nt
CCCS(=O)(=O)c1c(S(=O)(=O)CCC)c2c(C)cccn2c1C(=O)N/N=C/c1cc(O)cc(O)c1	-8.9	-0.7	1.2	53.4*	-3.6
COc1cc(CN2C[C@@H](CO)O[C@@H](n3cnc4c(Nc5ccccc5)ncnc43)C2)cc(OC)c1OC	nt	-0.4	-1.2	79.1*	nt
COc1ccc(Nc2nc(Nc3ccc(OC)cc3OC)nc(N3CCN(C)CC3)n2)c(OC)c1	2.6	-1.0	1.7	64.4*	-4.2
Cc1ccc(C)c(-c2cc(C(=O)N/N=C/c3cccnc3)c3ccccc3n2)c1	-5.8	-0.1	5.1	56.5*	-1.8
O=C([C@H](O)c1ccccc1)N1CCC[C@H]1CO	-1.9	-0.6	-1.8	-0.8	7.1
CN1CCN(c2ccc(C(=O)c3ccc(Br)cc3)cc2[N+](=O)[O-])CC1	-5.7	-0.8	-0.5	10.8	-3.1
COc1ccc(OC)c(N(CC(=O)Nc2cccnc2)S(=O)(=O)c2ccc(OC)c(OC)c2)c1	0.3	-0.5	-2.2	50.0*	8.8
COc1cc(/C=C(\C#N)C(=O)c2ccc(O)c(O)c2)cc(I)c1O	6.8	1.8	0.4	62.5*	6.5
CCC1CCCCN1S(=O)(=O)c1ccc(NC(=O)c2snnc2C)cc1 (stereo unspecified)	7.6	-0.6	0.6	-8.4	-3.5
NC(=O)N/N=C/c1cn(-c2ccccc2)nc1-c1cccs1	-3.7	-1.4	-7.1	-9.4	-3.4
CCN(CC)C(=O)C1CCN(S(=O)(=O)c2ccc(-n3cnnn3)cc2)CC1	-1.1	-0.3	-1.0	-16.1	-7.6
COC(=O)Nc1nc2ccc(-c3n[nH]c(=O)c4ccccc34)cc2[nH]1	-1.3	-0.3	-2.8	67.9*	6.1
Brc1ccc(-c2nn3c(-c4ccccn4)nnc3s2)o1	-9.6	-0.7	-0.4	52.2*	9.2
Cc1ccc(-c2n[nH]c(=O)c3ccccc23)cc1S(=O)(=O)NCCN1CCOCC1	-7.1	0.3	0.6	48.8*	1.1
CC(C)C[C@@H](CN1CCC[C@@H]1CN1C(=S)NC[C@@H]1Cc1ccc(O)cc1)N1C[C@H](Cc2ccc(O)cc2)N(CC2CCCCC2)C1=S	nt	0.2	4.5	-13.7	nt
CC(OC(=O)Cn1[nH]c(=O)c2ccccc2c1=O)C(=O)Nc1ccc(F)cc1 (stereo unspecified)	-8.7	-0.4	0.9	61.7*	-7.7
CN1CCN(Cc2nc3c(c(=O)n(C)c(=O)n3C)n2CCCc2ccccc2)CC1	6.4	0.5	0.3	-6.1	-3.6
CCOC(=O)[C@]12CCC=C1N(Cc1ccccc1)C(=O)[C@H](CC(=O)NCCCCc1ccccc1)C2	nt	-0.2	nt	nt	nt
CCOC(=O)c1ccc(N2CCN(C(C)=O)CC2)c(NC(=O)c2cccnc2)c1	2.5	-1.6	-1.9	-5.3	-0.2
CCOC(=O)c1nc(N2CCN(C(=O)OCC)CC2)c2c3c(sc2n1)CCCC3	-8.7	-0.5	-3.6	62.5*	-3.2
COc1ccc(NC(=O)c2cc([N+](=O)[O-])ccc2N2CCCC2)cc1S(N)(=O)=O	6.3	-0.1	-0.7	2.9	7.6
SMILES	PKA-R2B activ	Tb MetRS inh	Rin1-Abl PPI inh	Cardio protect	PKA-R1A act
C#CCOCCOCCOCCNc1nc(N2CCN(C(=O)CCCCCCCCCCNC(=O)Cn3cc(C[C@@H](C)O)nn3)CC2)nc(N2CCN(C(=O)CCCCCCCCCCNC(=O)Cn3cc(C[C@@H](C)O)nn3)CC2)n1	8.6	-0.1	8.4	79.9*	6.5
CCCCNC(=O)c1ccc2nc(-c3ccco3)c(-c3ccco3)nc2c1	-6.5	-0.3	2.1	42.1	2.9
Cc1ccc(NC(=O)CSC(C)C(=O)OCc2cc(=O)oc3cc(O)ccc23)cc1 (stereo unspecified)	-5.2	-0.2	-4.6	66.6*	-0.5
CCOc1cc(NC(=O)c2ccco2)c(OCC)cc1NC(=O)c1cc(OC)c(OC)c(OC)c1	2.7	0.7	3.8	14.8	4.6
COc1cccc(/C=C/c2nc(C#N)c(NCC(C)C)o2)c1	-8.0	-0.9	-1.6	-4.7	4.7
Cc1ccc(C(C)C)c(OCC(=O)NNC(=O)Cn2[nH]c(=O)c3ccccc3c2=O)c1	-4.4	-0.3	0.8	69.9*	-1.4
O=C(NCCN1CCC(n2c(=O)[nH]c3ccccc32)CC1)N1c2ccccc2Sc2ccccc21	nt	-0.9	nt	nt	nt
Cc1c(Cl)cccc1-c1ccc(CNCc2ccccn2)o1	-6.5	-0.1	-3.1	4.3	0.0
c1cnc2ncc3sccc3c2c1	1.1	-0.3	-1.6	2.9	-7.1
CCOC(=O)c1cnc(SC)nc1Oc1cccc(NC(=O)c2cccc(Cl)c2Cl)c1	3.8	-0.6	2.2	71.2*	-4.7
O=C(COC(=O)Cn1[nH]c(=O)c2ccccc2c1=O)NNC(=O)c1ccccc1	2.2	-0.1	1.7	92.6*	12.9
COc1cc(NC(=O)c2ccco2)c(OC)cc1NC(=O)Nc1cccc(Cl)c1	-7.9	0.1	3.1	65.0*	-6.0
COc1cccc(-c2sc3ccc(OC)cc3c2-c2cnc(N3CCOCC3)nc2)c1	nt	-0.1	nt	nt	nt
Cc1ccc(OCCn2c(NC(=O)c3ccco3)nc3ccccc32)cc1	-1.6	-0.7	-7.3	23.9	6.4
CSCCC(NS(=O)(=O)c1ccccc1)C(=O)OCc1cc(=O)oc2cc(O)ccc12 (stereo unspecified)	-7.3	-0.3	-1.1	56.3*	-1.3
CC(NC(=O)Cn1nc(-c2ccccc2)c2ccccc2c1=O)c1ccccc1 (stereo unspecified)	-5.7	-0.6	-1.1	9.4	1.2
COc1cccc(/C=N/NC(=O)c2nc(-c3ccccc3)cc(-c3ccccc3)n2)c1	-12.2	-0.8	-1.4	89.2*	-2.7
COc1ccc(CCNC(=O)C(=O)NCC2CCCN2S(=O)(=O)c2ccccc2)cc1OC (stereo unspecified)	-9.7	-0.4	2.2	73.5*	-4.8
C[C@H](CO)N1C[C@H](C)[C@@H](CN(C)S(=O)(=O)c2ccc(F)cc2)Oc2ccc(NC(=O)Nc3ccc4c(c3)OCO4)cc2C1=O	-6.0	0.8	-1.2	62.1*	-4.0
Cc1c(NC(=O)COc2ccc(C(C)C)cc2)c(=O)n(-c2ccccc2)n1C	-4.9	0.1	1.0	0.0	2.2
COc1cc(/C=C2\CC/C(=C\c3ccc(OCCO)c(OC)c3)C2=O)ccc1OCCO	-0.5	-1.2	-9.9	81.2*	8.2
